Reference: ChEMBL document CHEMBL4257586, “Polyheteroaryl Oxazole/Pyridine-Based Compounds Selected in Vitro as G-Quadruplex Ligands Inhibit Rock Kinase and Exhibit Antiproliferative Activity” (J Med Chem, 2018)
pIC50: −log10 of the molar value. Active and inactive are the calls of the source. No cut-off for these calls is given here.

What was measured:
[1] = test system: Quadruplex DNA; experiment: Binding affinity to 22AG G-quadruplex DNA (unknown origin) by fluorescence spectrophotometric analysis; type: nucleic-acid assay
Outline: (§1)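 Fluorescence titration in 10 mM lithium cacodylate pH 7.2 with 100 mM KCl, 1 cm quartz cell. Ligand at 0.5 μM, excited at 330 or 340 nm, with increasing DNA added (22AG, c-Myc or ds26). Emission over 340/350–650 nm plotted against DNA concentration and fitted by Hill equation to give apparent Ka (1:1).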

[2] = test system: HeLa; experiment: Antiproliferative activity against human HeLa cells after 72 hrs by MTS assay; type: functional, cell-based
Outline: (§2)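 Cells seeded at day 0 in 96-well plates, serial compound dilutions added at day 1; viable cells read 72 h after drug addition by MTS tetrazolium assay, in triplicate. IC50 taken as concentration halving cell growth. One first trial, then two additional experiments on selected compounds.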

[3] = organism: Homo sapiens; experiment: Selectivity index, ratio of IC50 for inhibition of DMPK (unknown origin) to IC50 for inhibition of ROCK2 (unknown origin)
[4] = target: T1, Rho-associated protein kinase (Homo sapiens) (UniProt O75116+Q13464); experiment: Inhibition of ROCK in human Hela cells assessed as formation of long neurite-like extensions at 2 uM by phalloidin-based immunofluorescence assay; type: cell-based
T1 sequence (O75116 whole entry, looked up): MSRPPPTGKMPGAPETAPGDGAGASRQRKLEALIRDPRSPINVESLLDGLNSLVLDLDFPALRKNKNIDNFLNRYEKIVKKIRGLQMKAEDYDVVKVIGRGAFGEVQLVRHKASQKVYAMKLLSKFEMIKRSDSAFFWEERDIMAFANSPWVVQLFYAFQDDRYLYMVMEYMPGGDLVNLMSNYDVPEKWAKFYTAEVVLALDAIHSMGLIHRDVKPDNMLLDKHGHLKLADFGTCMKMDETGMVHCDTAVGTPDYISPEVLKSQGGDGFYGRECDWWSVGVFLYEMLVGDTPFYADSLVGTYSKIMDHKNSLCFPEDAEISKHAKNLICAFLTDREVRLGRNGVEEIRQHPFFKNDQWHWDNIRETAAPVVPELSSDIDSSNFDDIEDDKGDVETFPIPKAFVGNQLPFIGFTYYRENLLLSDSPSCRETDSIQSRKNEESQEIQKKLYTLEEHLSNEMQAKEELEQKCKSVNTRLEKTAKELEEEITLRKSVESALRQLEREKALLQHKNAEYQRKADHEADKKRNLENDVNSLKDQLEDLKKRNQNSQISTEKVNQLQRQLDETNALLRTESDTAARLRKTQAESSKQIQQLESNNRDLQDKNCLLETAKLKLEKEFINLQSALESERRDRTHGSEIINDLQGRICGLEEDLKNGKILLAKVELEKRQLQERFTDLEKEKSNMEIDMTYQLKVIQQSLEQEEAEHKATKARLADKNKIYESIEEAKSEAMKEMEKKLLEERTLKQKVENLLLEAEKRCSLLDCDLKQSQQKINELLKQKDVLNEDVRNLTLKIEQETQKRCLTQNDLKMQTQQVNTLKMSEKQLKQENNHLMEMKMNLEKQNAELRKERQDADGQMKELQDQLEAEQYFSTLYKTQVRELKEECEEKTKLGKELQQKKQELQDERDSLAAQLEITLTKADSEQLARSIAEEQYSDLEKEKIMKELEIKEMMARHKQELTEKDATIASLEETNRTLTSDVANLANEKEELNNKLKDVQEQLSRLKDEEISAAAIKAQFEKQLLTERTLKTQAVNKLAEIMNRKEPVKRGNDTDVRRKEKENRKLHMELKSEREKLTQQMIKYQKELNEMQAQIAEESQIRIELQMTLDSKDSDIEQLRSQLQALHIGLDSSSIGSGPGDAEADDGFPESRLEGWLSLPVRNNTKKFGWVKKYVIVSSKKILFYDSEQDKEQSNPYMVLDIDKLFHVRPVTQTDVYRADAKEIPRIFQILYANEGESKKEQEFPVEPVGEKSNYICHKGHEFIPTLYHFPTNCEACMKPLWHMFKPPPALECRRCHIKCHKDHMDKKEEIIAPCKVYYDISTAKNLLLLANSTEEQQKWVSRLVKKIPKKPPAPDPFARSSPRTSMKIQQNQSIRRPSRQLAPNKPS
T1 sequence (Q13464 whole entry, looked up): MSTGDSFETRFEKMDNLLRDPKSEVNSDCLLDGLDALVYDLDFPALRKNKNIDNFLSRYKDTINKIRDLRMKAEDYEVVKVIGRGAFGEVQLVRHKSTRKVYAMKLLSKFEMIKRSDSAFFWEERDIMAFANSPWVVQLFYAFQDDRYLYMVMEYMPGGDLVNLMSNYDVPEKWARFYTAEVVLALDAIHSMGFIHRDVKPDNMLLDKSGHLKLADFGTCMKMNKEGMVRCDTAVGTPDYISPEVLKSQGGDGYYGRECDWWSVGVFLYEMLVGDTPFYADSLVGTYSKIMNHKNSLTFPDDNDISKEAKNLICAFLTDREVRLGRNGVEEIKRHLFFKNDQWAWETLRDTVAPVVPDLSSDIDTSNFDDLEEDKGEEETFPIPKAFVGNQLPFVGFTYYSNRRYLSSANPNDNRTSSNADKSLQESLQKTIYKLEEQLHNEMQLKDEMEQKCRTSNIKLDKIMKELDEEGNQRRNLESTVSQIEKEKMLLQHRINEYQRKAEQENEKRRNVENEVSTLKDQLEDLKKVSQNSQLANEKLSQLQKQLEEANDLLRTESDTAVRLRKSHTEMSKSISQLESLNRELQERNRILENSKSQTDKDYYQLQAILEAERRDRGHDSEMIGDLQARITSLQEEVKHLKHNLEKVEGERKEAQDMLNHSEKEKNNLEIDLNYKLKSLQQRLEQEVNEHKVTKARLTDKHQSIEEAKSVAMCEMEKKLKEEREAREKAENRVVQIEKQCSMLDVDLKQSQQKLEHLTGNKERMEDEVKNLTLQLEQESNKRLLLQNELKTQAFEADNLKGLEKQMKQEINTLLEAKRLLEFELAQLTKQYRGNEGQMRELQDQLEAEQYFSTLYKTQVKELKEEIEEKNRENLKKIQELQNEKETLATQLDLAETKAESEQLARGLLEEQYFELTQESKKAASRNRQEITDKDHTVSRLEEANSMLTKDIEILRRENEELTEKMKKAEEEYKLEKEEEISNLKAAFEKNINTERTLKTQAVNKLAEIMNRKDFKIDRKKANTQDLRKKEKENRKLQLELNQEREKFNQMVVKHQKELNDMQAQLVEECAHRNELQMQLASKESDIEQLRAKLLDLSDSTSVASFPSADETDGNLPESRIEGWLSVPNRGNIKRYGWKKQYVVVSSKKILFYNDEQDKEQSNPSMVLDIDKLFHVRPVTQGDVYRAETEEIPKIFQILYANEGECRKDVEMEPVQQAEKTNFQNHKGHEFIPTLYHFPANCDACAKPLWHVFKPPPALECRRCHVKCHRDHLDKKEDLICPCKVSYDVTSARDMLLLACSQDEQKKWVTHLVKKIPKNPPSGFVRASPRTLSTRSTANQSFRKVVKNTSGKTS
Outline: (§3)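 HeLa cells on glass coverslips treated overnight at 2 μM or with DMSO control, then fixed in 4% formaldehyde for 10 min at 37 °C. Actin stained with phalloidin; α-tubulin or anti-phospho-Tyr focal points also labelled, plus DNA. Imaged by confocal microscopy.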

[5] = test system: dsDNA; experiment: Binding affinity to duplex 26 DNA (unknown origin) assessed as change in melting temperature at 1 uM by FRET; type: nucleic-acid assay
[6] = test system: Quadruplex DNA; experiment: Binding affinity to 6-FAM labeled human telomeric F21T G-quadruplex DNA assessed as change in melting temperature at 1 uM in K+ rich buffer (10 mM KCl, 90 mM LiCl, 10 mM Li cacodylate) by FRET assay; type: nucleic-acid assay
Outline: (§4)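 FRET melting in duplicate. Dual-labelled oligo (6-FAM/TAMRA) at 0.2 μM with ligand at 1 μM, in 10 mM Li cacodylate pH 7.2. Buffer was 10 mM KCl + 90 mM LiCl for F21T and 1 mM KCl + 99 mM LiCl for FMycT. Sample annealed 90 °C 5 min, cooled to 4 °C overnight. Equilibrated 5 min at 25 °C, then ramped 0.5 °C/min to 95 °C. FAM read 492/516 nm, normalized; Tm taken at the fitted inflection point.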

[7] = test system: HeLa; experiment: Induction of double stranded DNA breaks in human HeLa cells assessed as gamma-H2Ax phosphorylation at 1 uM after 24 to 48 hrs by Hoechst 33342 staining-based laser confocal microscopy; type: functional, cell-based
[8] = target: T2, Rho-associated protein kinase 2 (Homo sapiens, UniProt O75116); experiment: Inhibition of ROCK2 in human HeLa cells assessed as reduction in MYPT1 phosphorylation at Thr853 at 2 uM after 3 hrs by immunofluorescence assay; type: cell-based
Outline: (§5)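 HeLa cells treated 3 h at 2 or 5 μM, with Y-27632 and untreated controls, then formaldehyde-fixed. Phospho-MYPT1 Thr853 or phospho-cofilin Ser3 immunostained with DNA. Confocal 0.5 μm slices plus z-projection, with acquisition settings fixed from the control.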
Target sequence in this assay (O75116 whole entry, looked up): as the sequence (O75116 whole entry, looked up) above

[9] = target: T2, Rho-associated protein kinase 2; experiment: Inhibition of ROCK2 (unknown origin) by ATP competition assay
Outline: (§6)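 Recombinant kinases assayed in duplicate by radioactive filter-binding assay with 33P-ATP; no-compound controls run and each plate validated by Z′. IC50 values determined.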
Target sequence in this assay (O75116 whole entry): as the sequence (O75116 whole entry, looked up) above

[10] = target: Rho-associated protein kinase 1 (Homo sapiens, UniProt Q13464); experiment: Inhibition of ROCK1 (unknown origin) by ATP competition assay; outline: as §6
Chain of Rho-associated protein kinase 1 (Q13464 whole entry): as the sequence (Q13464 whole entry, looked up) above

[11] = test system: HeLa; experiment: Cytotoxicity against human HeLa cells assessed as reduction in organization of stress fibers at 1 uM after 24 to 48 hrs by Hoechst 33342 staining-based laser confocal microscopy; type: functional, cell-based
[12] = target: T2, Rho-associated protein kinase 2; experiment: Inhibition of ROCK2 in human HeLa cells assessed as reduction in cofilin phosphorylation at Ser3 at 2 uM after 3 hrs by immunofluorescence assay; type: cell-based; outline: as §5
Target sequence in this assay (O75116 whole entry, looked up): as the sequence (O75116 whole entry, looked up) above

[13] = target: T2, Rho-associated protein kinase 2; experiment: Inhibition of ROCK2 in human HeLa cells assessed as reduction in cofilin phosphorylation at Ser3 at 2 uM after 3 hrs by Western blot analysis; type: cell-based
Outline: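 HeLa cells treated 3 h at 2 or 5 μM, then lysed in RIPA buffer with protease and phosphatase inhibitors. Western blot probed with anti-phospho-cofilin Ser3 and anti-actin (1/1000) on the same split membrane; luminescence detection.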
Target sequence in this assay (O75116 whole entry, looked up): as above

[14] = test system: HeLa; experiment: Induction of double stranded DNA breaks in human HeLa cells assessed as gamma-H2Ax phosphorylation at 2 uM after 24 to 48 hrs by Hoechst 33342 staining-based laser confocal microscopy; type: functional, cell-based
[15] = test system: Quadruplex DNA; experiment: Binding affinity to 6-FAM labeled human proto-oncogene sequence FMycT G-quadruplex DNA assessed as change in melting temperature at 1 uM in presence of K+ buffer (1 mM KCl, 99 mM LiCl, 10 mM Li cacodylate) by FRET assay; type: nucleic-acid assay; outline: as §4
[16] = organism: Homo sapiens; experiment: Selectivity index, ratio of IC50 for inhibition of ROCK1 (unknown origin) to IC50 for inhibition of ROCK2 (unknown origin)
[17] = target: T3, Myotonin-protein kinase (Homo sapiens, UniProt Q09013); experiment: Inhibition of DMPK (unknown origin) by ATP competition assay; outline: as §6
T3 sequence (Q09013 whole entry): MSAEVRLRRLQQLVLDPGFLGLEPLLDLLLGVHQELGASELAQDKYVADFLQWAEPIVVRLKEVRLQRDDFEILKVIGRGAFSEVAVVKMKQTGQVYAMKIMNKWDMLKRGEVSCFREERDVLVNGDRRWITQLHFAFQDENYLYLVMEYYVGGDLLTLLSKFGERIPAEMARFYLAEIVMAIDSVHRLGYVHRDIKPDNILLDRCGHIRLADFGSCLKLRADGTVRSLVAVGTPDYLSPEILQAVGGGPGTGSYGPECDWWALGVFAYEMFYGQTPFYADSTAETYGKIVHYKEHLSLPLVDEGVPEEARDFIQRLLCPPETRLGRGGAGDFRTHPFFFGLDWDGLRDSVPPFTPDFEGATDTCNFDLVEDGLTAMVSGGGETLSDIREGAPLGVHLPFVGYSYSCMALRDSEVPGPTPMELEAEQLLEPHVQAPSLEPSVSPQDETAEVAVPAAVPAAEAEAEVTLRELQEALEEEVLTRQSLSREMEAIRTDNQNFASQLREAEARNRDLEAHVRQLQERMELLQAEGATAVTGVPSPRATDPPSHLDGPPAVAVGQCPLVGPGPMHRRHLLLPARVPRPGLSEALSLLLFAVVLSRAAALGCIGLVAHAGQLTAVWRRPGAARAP

[18] = test system: Quadruplex DNA; experiment: Binding affinity to c-Myc G-quadruplex DNA (unknown origin) by fluorescence spectrophotometric analysis; type: nucleic-acid assay; outline: as §1
[19] = target: T1, Rho-associated protein kinase (Homo sapiens); experiment: Inhibition of ROCK in human Hela cells assessed as reduction in cell spreading at 2 uM by phalloidin-based immunofluorescence assay; outline: as §3
[20] = test system: A549; experiment: Antiproliferative activity against human A549 cells after 72 hrs by MTS assay; type: functional, cell-based; details: A549, 72 h; outline: as §2
[21] = test system: dsDNA; experiment: Binding affinity to duplex 26 DNA (unknown origin) by fluorescence spectrophotometric analysis; type: nucleic-acid assay; outline: as §1

Activity [1] | Ka [1] | pIC50 [2] | Ratio IC50 [3] | inhibition [4] | Activity [5] | ΔTm [6] | inhibition [8] | pIC50 [9] | pIC50 [10] | inhibition [12] | Ratio IC50 [16] | pIC50 [17] | Activity [18] | Ka [18] | inhibition [19] | Ka [21] | Structure (SMILES) | Activity [7] | Activity [11] | Activity [14] | other results
Dose-dependent effect | 6.7 ×10⁶ /M | 6.59 | > 50 | Active | inactive | 6 to 9 °C | Active | 7.54 | < 6.00 | Active | > 50 | < 6.00 | Dose-dependent effect | 19 ×10⁶ /M | Active | 0.9 ×10⁶ /M | c1cc(-c2cnco2)nc(-c2cnc(-c3cccc(-c4ncc(-c5cccc(-c6cnco6)n5)o4)n3)o2)c1 | inactive | Active | inactive | inhibition [13]: Active; ΔTm [15]: 3.4 to 6.4 °C; pIC50 [20]: 5.57
Dose-dependent effect | 2.5 ×10⁶ /M |  | > 50 | Active | inactive | 6 to 9 °C |  | 7.70 | < 6.00 |  | > 50 | < 6.00 | Dose-dependent effect | 22 ×10⁶ /M | Active | 1 ×10⁶ /M | CN(C)CCOc1cc(-c2ncc(-c3cccc(-c4cnco4)n3)o2)nc(-c2ncc(-c3cccc(-c4cnco4)n3)o2)c1 | inactive | Active | inactive | ΔTm [15]: 3.4 to 6.4 °C
Dose-dependent effect | 3.9 ×10⁶ /M | 6.87 | 1.4 | Active | inactive | 6 to 9 °C | Active | 6.07 | < 6.00 | Active | 1.4 | < 6.00 | Dose-dependent effect | 16 ×10⁶ /M | Active | 3 ×10⁶ /M | c1cc(-c2cnco2)nc(-c2cnc(-c3cccc(-c4cccc(-c5ncc(-c6cccc(-c7cnco7)n6)o5)n4)n3)o2)c1 | inactive | Active | inactive | inhibition [13]: Active; pIC50 [20]: 5.40
